Biological target: T1, Growth hormone secretagogue receptor type 1 (Homo sapiens, UniProt Q92847)
Assay: Displacement of [125I]ghrelin from human GHSR1a after 1 hr
Details: not given
How it was run: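 Membranes (0.5 ug) from RAGE-based GHSR1a-expressing cells incubated 1 h with 0.02 nM [125I]ghrelin in 25 mM Hepes pH 7.2, 10 mM MgCl2, 2 mM EGTA, 0.1% BSA across a 12-point compound dose range; filtration over polyethylenimine-coated GFB plates, scintillation counting; four-parameter logistic fit, Ki via Cheng-Prusoff; typically tested on three separate occasions.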

T1 sequence (Q92847 whole entry): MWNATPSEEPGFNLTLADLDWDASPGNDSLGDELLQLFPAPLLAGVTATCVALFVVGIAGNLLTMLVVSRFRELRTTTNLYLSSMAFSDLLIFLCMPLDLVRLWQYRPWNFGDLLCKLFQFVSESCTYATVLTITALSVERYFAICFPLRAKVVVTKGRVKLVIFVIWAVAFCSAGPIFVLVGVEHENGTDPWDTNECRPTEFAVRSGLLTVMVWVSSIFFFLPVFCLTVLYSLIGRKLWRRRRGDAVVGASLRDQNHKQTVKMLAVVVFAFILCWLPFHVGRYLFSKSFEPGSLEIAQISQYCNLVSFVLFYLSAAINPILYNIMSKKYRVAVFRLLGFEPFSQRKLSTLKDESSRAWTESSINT

Row | Structure (SMILES) | Ki [nM]
1 | CCCCNC(=O)CCCn1nnnc1[C@@H](COCc1ccccc1)NC(=O)C(C)(C)N | 1780
2 | CC(C)(N)C(=O)N[C@H](COCc1ccccc1)c1nnn(CCc2ccccc2NS(C)(=O)=O)n1 | 2660
3 | CC(C)(N)C(=O)N[C@H](COCc1ccccc1)c1nnn(CCc2cc3ccccc3n2S(C)(=O)=O)n1 | 1270
4 | CC(C)(N)C(=O)N[C@H](COCc1ccccc1)c1nnnn1Cc1ccccc1NS(C)(=O)=O | 4450
5 | CC(C)(N)C(=O)N[C@H](COCc1ccccc1)c1nnnn1CCc1ccccc1NS(C)(=O)=O | 2200
6 | CC(C)(N)C(=O)N[C@H](COCc1ccccc1)c1nnnn1CC1CN(S(C)(=O)=O)c2ccccc21 (some centres not stated) | 1590
7 | CN(c1ccccc1CCCn1nnc([C@@H](COCc2ccccc2)NC(=O)C(C)(C)N)n1)S(C)(=O)=O | 2390
8 | CN(c1ccccc1CCCn1nnnc1[C@@H](COCc1ccccc1)NC(=O)C(C)(C)N)S(C)(=O)=O | 1720
9 | CC(C)(N)C(=O)N[C@H](COCc1ccccc1)c1nnnn1CCC#N | 2940
10 | COC(=O)CCn1nnnc1[C@@H](Cc1c[nH]c2ccccc12)NC(=O)C(C)(C)N | > 5000
11 | CCCCNC(=O)CCn1nnnc1[C@@H](COCc1ccccc1)NC(=O)C(C)(C)N | 2190
12 | CC(C)(N)C(=O)N[C@H](COCc1ccccc1)c1nnnn1CCCCCNC(=O)OCc1ccccc1 | 320
13 | CC(C)(N)C(=O)N[C@H](COCc1ccccc1)c1nnnn1CCCc1ccccc1 | 200
14 | CC(C)(N)C(=O)N[C@H](COCc1ccccc1)c1nnn(Cc2ccccc2NS(C)(=O)=O)n1 | > 5000
15 | COC(=O)C(c1ccccc1)n1nnc([C@@H](COCc2ccccc2)NC(=O)C(C)(C)N)n1 (some centres not stated) | > 5000
16 | CC(C)(N)C(=O)N[C@H](COCc1ccccc1)c1nnn(CC#N)n1 | > 5000
17 | CC(C)(N)C(=O)N[C@H](COCc1ccccc1)c1nnn(Cc2ccccc2)n1 | 4750
18 | CC(C)(N)C(=O)N[C@H](COCc1ccccc1)c1nnn(Cc2cccc(NS(C)(=O)=O)c2)n1 | > 5000
19 | CC(C)(N)C(=O)N[C@H](COCc1ccccc1)c1nnnn1CCc1cc2ccccc2n1S(C)(=O)=O | 970

Row | Structure (SMILES) | Ki [nM]
20 | CC(C)(N)C(=O)N[C@H](COCc1ccccc1)c1nnn(CCCCC#N)n1 | > 5000
21 | CC(C)(N)C(=O)N[C@H](COCc1ccccc1)c1nnnn1CCCCC#N | 3120
22 | COC(=O)CCn1nnnc1[C@@H](COCc1ccccc1)NC(=O)C(C)(C)N | 3380
23 | COC(=O)CCCn1nnnc1[C@@H](COCc1ccccc1)NC(=O)C(C)(C)N | 2380
24 | CC(C)(N)C(=O)N[C@H](COCc1ccccc1)c1nnnn1CC#N | 4170
25 | CC(C)(N)C(=O)N[C@H](COCc1ccccc1)c1nnnn1C/C=C/c1ccccc1 | 190
26 | CCCCNC(=O)CCn1nnnc1[C@@H](CCc1ccccc1)NC(=O)C(C)(C)N | 1370
27 | CC(C)(N)C(=O)N[C@H](COCc1ccccc1)c1nnnn1CCC(=O)NCCCc1ccccc1 | 820
28 | CC(C)(N)C(=O)N[C@H](COCc1ccccc1)c1nnnn1CCCCCNS(C)(=O)=O | > 5000
29 | CC(C)(N)C(=O)N[C@H](COCc1ccccc1)c1nnnn1Cc1ccccc1 | 1900
30 | CC(C)(N)C(=O)N[C@H](COCc1ccccc1)c1nnnn1Cc1ccc(NS(C)(=O)=O)cc1 | > 5000
31 | CC(C)(N)C(=O)N[C@H](COCc1ccccc1)c1nnn(C/C=C/c2ccccc2)n1 | > 5000
32 | CC(C)(N)C(=O)N[C@H](COCc1ccccc1)c1nnnn1Cc1cccc(NS(C)(=O)=O)c1 | > 5000
33 | CC(C)(N)C(=O)N[C@H](COCc1ccccc1)c1nnnn1CCC(=O)NCCc1ccccc1 | 780
34 | CC(C)(N)C(=O)N[C@H](COCc1ccccc1)c1nnnn1CCC(=O)NCc1ccccc1 | 1070
35 | CC(C)(N)C(=O)N[C@H](COCc1ccccc1)c1nnnn1CCc1nnn[nH]1 | 5000
36 | COC(=O)C(c1ccccc1)n1nnnc1[C@@H](COCc1ccccc1)NC(=O)C(C)(C)N (some centres not stated) | 470
37 | CC(C)(N)C(=O)N[C@H](COCc1ccccc1)c1nnn(CC2Cc3ccccc3N2S(C)(=O)=O)n1 (some centres not stated) | > 5000
38 | CC(C)(N)C(=O)N[C@H](COCc1ccccc1)c1nnn(Cc2ccc(NS(C)(=O)=O)cc2)n1 | > 5000

Biological target: T1, Growth hormone secretagogue receptor type 1
Assay: Agonist activity at human GHS receptor expressed in H4 glioma cells assessed as intracellular calcium concentration by FLIPR assay
Type: functional, cell-based
Details: not given

Row | Structure (SMILES) | EC50 [nM]
39 | CCCCNC(=O)CCCn1nnnc1[C@@H](COCc1ccccc1)NC(=O)C(C)(C)N | 30
40 | CC(C)(N)C(=O)N[C@H](COCc1ccccc1)c1nnn(CCc2ccccc2NS(C)(=O)=O)n1 | 4110
41 | CC(C)(N)C(=O)N[C@H](COCc1ccccc1)c1nnn(CCc2cc3ccccc3n2S(C)(=O)=O)n1 | 150
42 | CC(C)(N)C(=O)N[C@H](COCc1ccccc1)c1nnnn1Cc1ccccc1NS(C)(=O)=O | 390
43 | CC(C)(N)C(=O)N[C@H](COCc1ccccc1)c1nnnn1CCc1ccccc1NS(C)(=O)=O | 67
44 | CC(C)(N)C(=O)N[C@H](COCc1ccccc1)c1nnnn1CC1CN(S(C)(=O)=O)c2ccccc21 (some centres not stated) | 147
45 | CN(c1ccccc1CCCn1nnc([C@@H](COCc2ccccc2)NC(=O)C(C)(C)N)n1)S(C)(=O)=O | 107
46 | CN(c1ccccc1CCCn1nnnc1[C@@H](COCc1ccccc1)NC(=O)C(C)(C)N)S(C)(=O)=O | 14
47 | CC(C)(N)C(=O)N[C@H](COCc1ccccc1)c1nnnn1CCC#N | 30
48 | COC(=O)CCn1nnnc1[C@@H](Cc1c[nH]c2ccccc12)NC(=O)C(C)(C)N | 200
49 | CCCCNC(=O)CCn1nnnc1[C@@H](COCc1ccccc1)NC(=O)C(C)(C)N | 42
50 | CC(C)(N)C(=O)N[C@H](COCc1ccccc1)c1nnnn1CCCCCNC(=O)OCc1ccccc1 | 10
51 | CC(C)(N)C(=O)N[C@H](COCc1ccccc1)c1nnnn1CCCc1ccccc1 | 17
52 | CC(C)(N)C(=O)N[C@H](COCc1ccccc1)c1nnn(Cc2ccccc2NS(C)(=O)=O)n1 | 426
53 | COC(=O)C(c1ccccc1)n1nnc([C@@H](COCc2ccccc2)NC(=O)C(C)(C)N)n1 (some centres not stated) | 3170
54 | CC(C)(N)C(=O)N[C@H](COCc1ccccc1)c1nnn(CC#N)n1 | 1520
55 | CC(C)(N)C(=O)N[C@H](COCc1ccccc1)c1nnn(Cc2ccccc2)n1 | 1120
56 | CC(C)(N)C(=O)N[C@H](COCc1ccccc1)c1nnn(Cc2cccc(NS(C)(=O)=O)c2)n1 | 868
57 | CC(C)(N)C(=O)N[C@H](COCc1ccccc1)c1nnnn1CCc1cc2ccccc2n1S(C)(=O)=O | 4

Row | Structure (SMILES) | EC50 [nM]
58 | CC(C)(N)C(=O)N[C@H](COCc1ccccc1)c1nnn(CCCCC#N)n1 | 1860
59 | CC(C)(N)C(=O)N[C@H](COCc1ccccc1)c1nnnn1CCCCC#N | 35
60 | COC(=O)CCn1nnnc1[C@@H](COCc1ccccc1)NC(=O)C(C)(C)N | 43
61 | COC(=O)CCCn1nnnc1[C@@H](COCc1ccccc1)NC(=O)C(C)(C)N | 55
62 | CC(C)(N)C(=O)N[C@H](COCc1ccccc1)c1nnnn1CC#N | 29
63 | CC(C)(N)C(=O)N[C@H](COCc1ccccc1)c1nnnn1C/C=C/c1ccccc1 | 12
64 | CCCCNC(=O)CCn1nnnc1[C@@H](CCc1ccccc1)NC(=O)C(C)(C)N | 49
65 | CC(C)(N)C(=O)N[C@H](COCc1ccccc1)c1nnnn1CCC(=O)NCCCc1ccccc1 | 59
66 | CC(C)(N)C(=O)N[C@H](COCc1ccccc1)c1nnnn1CCCCCNS(C)(=O)=O | 75
67 | CC(C)(N)C(=O)N[C@H](COCc1ccccc1)c1nnnn1Cc1ccccc1 | 99
68 | CC(C)(N)C(=O)N[C@H](COCc1ccccc1)c1nnnn1Cc1ccc(NS(C)(=O)=O)cc1 | 259
69 | CC(C)(N)C(=O)N[C@H](COCc1ccccc1)c1nnn(C/C=C/c2ccccc2)n1 | 517
70 | CC(C)(N)C(=O)N[C@H](COCc1ccccc1)c1nnnn1Cc1cccc(NS(C)(=O)=O)c1 | 116
71 | CC(C)(N)C(=O)N[C@H](COCc1ccccc1)c1nnnn1CCC(=O)NCCc1ccccc1 | 27
72 | CC(C)(N)C(=O)N[C@H](COCc1ccccc1)c1nnnn1CCC(=O)NCc1ccccc1 | 51
73 | CC(C)(N)C(=O)N[C@H](COCc1ccccc1)c1nnnn1CCc1nnn[nH]1 | 347
74 | COC(=O)C(c1ccccc1)n1nnnc1[C@@H](COCc1ccccc1)NC(=O)C(C)(C)N (some centres not stated) | 20
75 | CC(C)(N)C(=O)N[C@H](COCc1ccccc1)c1nnn(CC2Cc3ccccc3N2S(C)(=O)=O)n1 (some centres not stated) | 546
76 | CC(C)(N)C(=O)N[C@H](COCc1ccccc1)c1nnn(Cc2ccc(NS(C)(=O)=O)cc2)n1 | 986

Test system: not listed separately
Assay: Oral bioavailability in dog
Type: ADME, organism-based, Canis lupus familiaris
Details: in vivo

Row | Structure (SMILES) | bioavailability [%]
77 | CC(C)(N)C(=O)N[C@H](COCc1ccccc1)c1nnnn1CCC#N | 76

Test system: not listed separately
Assay: Oral bioavailability in rat
Type: ADME, organism-based
Details: in vivo

Row | Structure (SMILES) | bioavailability [%]
78 | CC(C)(N)C(=O)N[C@H](COCc1ccccc1)c1nnnn1CCC#N | 56

Biological target: Growth hormone secretagogue receptor type 1 (Rattus norvegicus) (UniProt O08725)
Sequence (O08725 whole entry): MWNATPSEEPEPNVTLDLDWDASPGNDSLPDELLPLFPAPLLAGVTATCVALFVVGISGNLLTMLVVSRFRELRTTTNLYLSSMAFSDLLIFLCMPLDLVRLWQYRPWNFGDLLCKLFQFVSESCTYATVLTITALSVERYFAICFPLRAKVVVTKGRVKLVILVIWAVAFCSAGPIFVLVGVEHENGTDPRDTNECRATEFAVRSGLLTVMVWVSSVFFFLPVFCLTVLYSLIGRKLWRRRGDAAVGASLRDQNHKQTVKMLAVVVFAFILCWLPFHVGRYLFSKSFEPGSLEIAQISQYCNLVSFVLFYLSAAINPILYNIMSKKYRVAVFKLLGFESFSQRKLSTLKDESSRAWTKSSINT
Assay: Agonist activity at GHS receptor in intravenously dosed anesthetized Wistar rat after 15 mins
Type: functional, organism-based
Details: not given

Row | Structure (SMILES) | ED50 [µmol/kg]
79 | CC(C)(N)C(=O)N[C@H](COCc1ccccc1)c1nnnn1CCC#N | 0.0085
80 | CC(C)(N)C(=O)N[C@H](COCc1ccccc1)c1nnnn1CCc1cc2ccccc2n1S(C)(=O)=O | > 0.0174
81 | CC(C)(N)C(=O)N[C@H](COCc1ccccc1)c1nnnn1C/C=C/c1ccccc1 | 0.0264

Test system: Canis familiaris
Assay: Effect on GH level in Beagle dog at 10 mg/kg, po
Type: functional, Canis lupus familiaris
Details: not given
How it was run: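 Beagle dogs dosed orally at 10 mg/kg alongside vehicle controls; plasma GH followed to 120 min post-dose, read-out as mean peak GH level in ng/mL.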

Row | Structure (SMILES) | Activity [ng/mL]
82 | CC(C)(N)C(=O)N[C@H](COCc1ccccc1)c1nnnn1CCC#N | 30
